Measurements reported in ChEMBL document CHEMBL1143177, “Antitumor effects of curcumin and structurally beta-diketone modified analogs on multidrug resistant cancer cells” (Bioorg Med Chem Lett, 2008).

Key:
[1] = Growth inhibition of human HA22T/VGH cells after 72 hrs by MTS assay
MCF7R = assay: Growth inhibition of human multidrug-resistant MCF7R cells after 72 hrs by MTS assay
MCF7 = assay: Growth inhibition of human MCF7 cells after 72 hrs by MTS assay; details: MCF7, 72 h
[2] = molecular target: Transcription factor p65 (Homo sapiens) (UniProt Q04206); assay: Reduction in DNA binding activity of NF-kappaB p65 subunit in human HA22T/VGH cells after 4 hrs relative to control; type: cell-based; details: concentration not given here
Method in brief: (§1)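 HA22T/VGH cells, which have constitutively active NF-κB, were exposed to compounds at 20 µM for 1.5 or 4 h. DNA-binding activity of the NF-κB p65 subunit was measured and expressed as percent of untreated control.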

[3] = molecular target: Transcription factor p65 (Homo sapiens) (UniProt Q04206); assay: Reduction in DNA binding activity of NF-kappaB p65 subunit in human HA22T/VGH cells after 1.5 hrs relative to control; type: cell-based; details: concentration not given here
Method in brief: as §1

Transcription factor p65 (Homo sapiens), sequence (Q04206 whole entry): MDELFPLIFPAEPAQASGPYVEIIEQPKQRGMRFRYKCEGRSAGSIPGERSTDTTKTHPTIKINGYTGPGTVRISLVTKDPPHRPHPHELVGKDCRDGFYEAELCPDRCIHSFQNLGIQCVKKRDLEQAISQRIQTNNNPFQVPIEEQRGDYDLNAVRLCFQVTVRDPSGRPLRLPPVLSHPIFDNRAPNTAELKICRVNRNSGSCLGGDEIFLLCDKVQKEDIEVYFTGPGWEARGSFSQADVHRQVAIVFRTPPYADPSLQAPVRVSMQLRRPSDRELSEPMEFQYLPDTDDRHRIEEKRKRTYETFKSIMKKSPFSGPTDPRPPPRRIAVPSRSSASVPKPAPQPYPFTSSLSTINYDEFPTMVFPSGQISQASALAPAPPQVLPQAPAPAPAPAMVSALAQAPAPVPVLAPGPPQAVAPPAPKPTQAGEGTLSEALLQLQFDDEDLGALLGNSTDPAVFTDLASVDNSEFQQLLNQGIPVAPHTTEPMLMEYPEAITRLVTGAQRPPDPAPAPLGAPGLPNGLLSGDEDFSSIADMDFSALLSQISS

Compound: CO/N=C(\C=C\c1ccc(O)c(OC)c1)CC(/C=C/c1ccc(O)c(OC)c1)=N/OC
- IC50 [1]: 32.9 µM
- IC70 [1]: 40.4 µM
- IC50 (MCF7R): 39 µM
- IC70 (MCF7R): 52.8 µM
- IC50 (MCF7): 36.3 µM
- IC70 (MCF7): 43.4 µM

Compound: CCNC(=C\C(=O)/C=C/c1ccc(O)c(OC)c1)/C=C/c1ccc(O)c(OC)c1
- IC50 [1]: 26.1 µM
- IC70 [1]: 64.4 µM
- IC50 (MCF7R): 67.6 µM
- IC70 (MCF7R): 88.8 µM
- IC50 (MCF7): 93 µM
- IC70 (MCF7): > 100 µM

Compound: COc1cc(/C=C/C(=O)CC(=O)/C=C/c2ccc(O)c(OC)c2)ccc1O [CURCUMIN]
- IC50 [1]: 17.4 µM
- IC70 [1]: 24.6 µM
- IC50 (MCF7R): 26.2 µM
- IC70 (MCF7R): 46.2 µM
- IC50 (MCF7): 29.3 µM
- IC70 (MCF7): 51.7 µM

Compound: COc1cc(/C=C/C(=O)/C=C(/C=C/c2ccc(O)c(OC)c2)NC(C)c2ccccc2)ccc1O (stereo unspecified)
- IC50 [1]: > 100 µM
- IC70 [1]: > 100 µM
- IC50 (MCF7R): > 100 µM
- IC70 (MCF7R): > 100 µM
- IC50 (MCF7): > 100 µM
- IC70 (MCF7): > 100 µM

Compound: COc1cc(/C=C/C(=O)/C=C(/C=C/c2ccc(O)c(OC)c2)NC(C)C)ccc1O
- IC50 [1]: 26.3 µM
- IC70 [1]: 29.8 µM
- IC50 (MCF7R): 49.8 µM
- IC70 (MCF7R): 79.5 µM
- IC50 (MCF7): 70.3 µM
- IC70 (MCF7): 93.5 µM

Compound: COc1cc(/C=C/C(=O)/C=C(/C=C/c2ccc(O)c(OC)c2)NCc2ccccc2)ccc1O
- IC50 [1]: > 100 µM
- IC70 [1]: > 100 µM
- IC50 (MCF7R): > 100 µM
- IC70 (MCF7R): > 100 µM
- IC50 (MCF7): > 100 µM
- IC70 (MCF7): > 100 µM

Compound: COc1cc(/C=C/C(=O)/C=C(N)/C=C/c2ccc(O)c(OC)c2)ccc1O
- IC50 [1]: 33 µM
- IC70 [1]: 41.1 µM
- IC50 (MCF7R): 54.7 µM
- IC70 (MCF7R): 81.8 µM
- IC50 (MCF7): 49.9 µM
- IC70 (MCF7): 68.1 µM

Compound: COc1cc(/C=C/C(CC(/C=C/c2ccc(O)c(OC)c2)=N/OCc2ccccc2)=N\OCc2ccccc2)ccc1O
- IC50 [1]: 5.9 µM
- IC70 [1]: 8.4 µM
- IC50 (MCF7R): 9.3 µM
- IC70 (MCF7R): 12.9 µM
- inhibition [2]: 64.3%
- IC50 (MCF7): 7.1 µM
- IC70 (MCF7): 9.2 µM
- inhibition [3]: 33.7%

Compound: COc1cc(/C=C/c2cc(/C=C/c3ccc(O)c(OC)c3)on2)ccc1O
- IC50 [1]: 12.8 µM
- IC70 [1]: 18.3 µM
- IC50 (MCF7R): 12 µM
- IC70 (MCF7R): 24.7 µM
- IC50 (MCF7): 13.1 µM
- IC70 (MCF7): 23.2 µM
